# Results: ChEMBL document CHEMBL3785075, “Novel Water-Soluble Amphotericin B-PEG Conjugates with Low Toxicity and Potent in Vivo Efficacy” (J Med Chem, 2016)
# Experiments:
# [1] = test system: Aspergillus fumigatus; assay: Antifungal activity against Aspergillus fumigatus after 48 hrs by CLSI-M27-A3 method; format: functional
# [2] = Chemical stability of compound in phosphate buffer saline assessed as hydrolysis after 4 hrs by HPLC analysis; format: physicochemical
# Summary of the method: (§1)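 Conjugate incubated in phosphate-buffered saline; samples taken at 4 h and after prolonged incubation to 24 h; percent hydrolysis determined by HPLC.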
# [3] = test system: Aspergillus terreus; assay: Antifungal activity against Aspergillus terreus after 48 hrs by CLSI-M27-A3 method; format: functional
# [4] = Chemical stability of compound in phosphate buffer saline assessed as hydrolysis after 24 hrs by HPLC analysis; format: physicochemical; settings: read-out: Drug degradation; summary of the method: as §1
# [5] = Solubility of compound in saline by HPLC analysis; format: physicochemical
# [6] = test system: Candida albicans; assay: Antifungal activity against Candida albicans after 48 hrs by CLSI-M27-A3 method; format: functional
# [7] = test system: MEF; assay: Cytotoxicity against mouse MEF cells assessed as cell viability after 24 hrs by MTT assay; format: cell-based
# [8] = Toxicity in iv dosed ICR mouse; format: organism-based; settings: in vivo
# [9] = test system: Rhizopus arrhizus; assay: Antifungal activity against Rhizopus oryzae after 48 hrs by CLSI-M27-A3 method; format: functional
# [10] = test system: Aspergillus niger; assay: Antifungal activity against Aspergillus niger after 48 hrs by CLSI-M27-A3 method; format: functional
# [11] = Toxicity against human RBC assessed as hemolytic activity at 6 ug/ml after 1 to 21 hrs; format: cell-based; settings: erythrocyte
# [12] = test system: Aspergillus flavus; assay: Antifungal activity against Aspergillus flavus after 48 hrs by CLSI-M27-A3 method; format: functional
# [13] = test system: Pichia kudriavzevii; assay: Antifungal activity against Candida krusei after 48 hrs by CLSI-M27-A3 method; format: functional
structure (smiles),measurement,setting,value
C[C@@H]1[C@H](O)[C@@H](C)/C=C/C=C/C=C/C=C/C=C/C=C/C=C/[C@H](O[C@@H]2O[C@H](C)[C@@H](O)[C@H](NC(=O)CCOCCOCCOCCOCCOCCOCCOCCOCCN)[C@@H]2O)C[C@@H]2O[C@](O)(C[C@@H](O)C[C@@H](O)[C@H](O)CC[C@@H](O)C[C@@H](O)CC(=O)O[C@H]1C)C[C@H](O)[C@H]2C(=O)O,MFC,[1],4 µg/mL
same,MIC,[1],4 µg/mL
same,Stability,[2],Stable
same,MFC,[3],32 µg/mL
same,MIC,[3],32 µg/mL
same,degraded at 24 h,[4],0.5%
same,solubility,[5],5500 µg/mL
same,MFC,[6],4 µg/mL
same,MIC,[6],1 µg/mL
same,IC50,[7],280 µg/mL
same,MTD,[8],22 mg/kg
same,MFC,[9],8000 µg/mL
same,MIC,[9],8 µg/mL
same,MFC,[10],1 µg/mL
same,MIC,[10],1 µg/mL
same,Activity,[11],Toxic
same,MFC,[12],4 µg/mL
same,MIC,[12],4 µg/mL
same,MFC,[13],8 µg/mL
same,MIC,[13],4 µg/mL
